# Assay results reported in ChEMBL document CHEMBL5357024, “MDM2 Antagonist Idasanutlin Reduces HDAC1/2 Abundance and Corepressor Partners but Not HDAC3” (ACS Med Chem Lett, 2024).
# pIC50: −log10 of the molar value. The source made the active and inactive calls. The calls are words filed in the database; no cut-off is given here.
# Assays:
# [1] = target: von Hippel-Lindau disease tumor suppressor/Histone deacetylase 3 (Homo sapiens) (UniProt O15379+P40337); test: PROTAC activity at VHL/HDAC3 in human HCT-116 cells assessed as reduction in HDAC3 abundance by measuring remaining activity at 10 uM measured after 24 hrs by Western blot analysis (reference value: 100%); format: cell-based
# How it was run: (§1)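 HCT116 cells in DMEM with 10% FBS and glutamine/penicillin/streptomycin at 37 °C, 5% CO2. Seeded 4 × 10^5 cells/well, after 24 h treated 24 h with DMSO or compound in fresh medium. Lysed in Tris-HCl/NaCl/NP-40/Triton X-100 buffer with protease inhibitor, Bradford-quantified, 30 μg protein per lane. Quantitative Western blot with specific HDAC1/2/3 antibodies, IRDye secondaries, infrared imaging, versus DMSO. n = 2 replicates.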
# [2] = target: Lysine-specific histone demethylase 1A (Homo sapiens) (UniProt O60341); test: Induction of LSD1 degradation in human HCT-116 cells assessed as reduction in LSD1 abundance by measuring remaining activity at 10 uM measured after 24 hrs by Western blot analysis (reference value: 100%); format: cell-based
# How it was run: (§2)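 HCT116 cells seeded in six-well plates for 24 h, then exposed 24 h to compound (0.01–10 μM) or DMSO in fresh medium. Lysis in Tris-HCl/NaCl/NP-40/Triton X-100 with protease inhibitor. Bradford-normalised 30 μg protein per lane. Quantitative Western blot used specific HDAC1, HDAC2, HDAC3, LSD1 or Sin3a antibodies with IRDye secondaries. Abundance compared with DMSO, n = 2 replicates.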
# [3] = target: von Hippel-Lindau disease tumor suppressor/Histone deacetylase 1 (Homo sapiens) (UniProt Q13547+P40337); test: PROTAC activity at VHL/HDAC1 in human HCT-116 cells assessed as decrease in HDAC1 abundance by measuring remaining activity at 10 uM measured after 24 hrs by Western blot analysis (reference value: 100%); format: cell-based; how it was run: as §1
# HCT-116 [4] = test: Effect on histone H3 lysine K56 acetylation in human HCT-116 cells assessed as increase in H3K56ac level at 10 uM by Western blot analysis; format: functional, cell-based
# How it was run: (§3)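 HCT116 cells (DMEM, 10% FBS, glutamine/pen/strep, 37 °C, 5% CO2) seeded 24 h, then treated with DMSO or compound in fresh medium. Pellets after lysis were acid-extracted with 0.4 N H2SO4 at 4 °C overnight. Acid histone extract run on 4–12% bis-Tris gels, transferred to nitrocellulose and probed for H3K56ac. IRDye secondaries with infrared imaging.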
# [5] = target: von Hippel-Lindau disease tumor suppressor/Histone deacetylase 2 (Homo sapiens) (UniProt Q92769+P40337); test: PROTAC activity at VHL/HDAC2 in human HCT-116 cells assessed as decrease in HDAC2 abundance by measuring remaining activity at 10 uM measured after 24 hrs by Western blot analysis (reference value: 100%); format: cell-based; how it was run: as §1
# [6] = target: T1, Paired amphipathic helix protein Sin3a (Homo sapiens) (UniProt Q96ST3); test: Induction of SIN3A degradation in human HCT-116 cells assessed as reduction in SIN3A abundance by measuring remaining activity at 10 uM measured after 24 hrs by Western blot analysis (reference value: 100%); format: cell-based; how it was run: as §2
# T1 sequence (whole entry): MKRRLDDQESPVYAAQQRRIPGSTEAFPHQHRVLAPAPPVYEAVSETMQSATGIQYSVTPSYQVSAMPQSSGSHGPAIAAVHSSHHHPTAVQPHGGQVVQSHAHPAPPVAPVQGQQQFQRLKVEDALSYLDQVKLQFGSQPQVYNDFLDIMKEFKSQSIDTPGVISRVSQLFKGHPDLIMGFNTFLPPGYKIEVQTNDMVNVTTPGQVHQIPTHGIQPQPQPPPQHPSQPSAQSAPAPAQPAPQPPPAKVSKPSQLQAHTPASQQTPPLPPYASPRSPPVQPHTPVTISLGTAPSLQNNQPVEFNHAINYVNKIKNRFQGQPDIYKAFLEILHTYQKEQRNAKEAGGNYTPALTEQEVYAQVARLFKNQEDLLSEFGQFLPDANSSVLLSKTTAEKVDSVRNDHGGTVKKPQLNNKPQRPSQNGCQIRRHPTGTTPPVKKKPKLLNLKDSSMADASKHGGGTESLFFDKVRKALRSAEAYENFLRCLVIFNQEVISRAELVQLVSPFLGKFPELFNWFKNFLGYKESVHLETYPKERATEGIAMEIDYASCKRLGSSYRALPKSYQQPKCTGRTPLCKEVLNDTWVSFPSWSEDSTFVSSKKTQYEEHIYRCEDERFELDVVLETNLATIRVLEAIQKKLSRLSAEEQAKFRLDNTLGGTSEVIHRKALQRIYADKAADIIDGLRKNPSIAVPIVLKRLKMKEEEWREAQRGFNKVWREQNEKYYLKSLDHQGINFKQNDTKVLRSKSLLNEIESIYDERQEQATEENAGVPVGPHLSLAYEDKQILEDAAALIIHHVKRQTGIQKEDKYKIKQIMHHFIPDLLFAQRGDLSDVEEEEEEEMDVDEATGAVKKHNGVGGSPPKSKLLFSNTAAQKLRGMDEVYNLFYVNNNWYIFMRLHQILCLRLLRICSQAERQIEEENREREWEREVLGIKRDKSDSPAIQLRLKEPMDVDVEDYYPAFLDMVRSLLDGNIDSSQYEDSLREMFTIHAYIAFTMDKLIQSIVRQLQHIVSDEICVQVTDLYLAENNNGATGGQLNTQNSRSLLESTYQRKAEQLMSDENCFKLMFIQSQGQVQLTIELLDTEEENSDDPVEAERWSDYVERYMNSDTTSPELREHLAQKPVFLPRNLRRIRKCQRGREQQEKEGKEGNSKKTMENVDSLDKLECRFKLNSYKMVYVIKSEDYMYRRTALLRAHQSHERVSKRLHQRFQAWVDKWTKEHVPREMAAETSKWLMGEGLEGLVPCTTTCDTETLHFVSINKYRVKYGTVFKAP
# [7] = target: Histone deacetylase 3 (Homo sapiens) (UniProt O15379); test: Induction of HDAC3 degradation in human HCT-116 cells assessed as reduction in HDAC3 abundance by measuring remaining activity at 1 uM measured after 24 hrs by Western blot analysis; format: cell-based; how it was run: as §2
# [8] = target: Histone deacetylase 3 (Homo sapiens) (UniProt O15379); test: Induction of HDAC3 degradation in human HCT-116 cells assessed as reduction in HDAC3 abundance by measuring remaining activity at 10 uM measured after 24 hrs by Western blot analysis; format: cell-based; how it was run: as §2
# [9] = target: T2, E3 ubiquitin-protein ligase Mdm2/Histone deacetylase 2 (Homo sapiens) (UniProt Q00987+Q92769); test: PROTAC activity at MDM2/HDAC2 in human HCT-116 cells assessed as decrease in HDAC2 abundance by measuring remaining activity at 10 uM measured after 24 hrs by Western blot analysis (reference value: 100%); format: cell-based; how it was run: as §2
# [10] = target: T3, E3 ubiquitin-protein ligase Mdm2/Histone deacetylase 1 (Homo sapiens) (UniProt Q00987+Q13547); test: PROTAC activity at MDM2/HDAC1 in human HCT-116 cells assessed as decrease in HDAC1 abundance by measuring remaining activity at 10 uM measured after 24 hrs by Western blot analysis (reference value: 100%); format: cell-based; how it was run: as §2
# [11] = target: T3, E3 ubiquitin-protein ligase Mdm2/Histone deacetylase 1 (Homo sapiens); test: PROTAC activity at MDM2/HDAC1 in human HCT-116 cells assessed as decrease in HDAC1 abundance by measuring remaining activity at 1 uM measured after 24 hrs by Western blot analysis (reference value: 100%); format: cell-based; how it was run: as §2
# [12] = target: T4, E3 ubiquitin-protein ligase Mdm2/Histone deacetylase 3 (Homo sapiens) (UniProt Q00987+O15379); test: PROTAC activity at MDM2/HDAC3 in human HCT-116 cells assessed as reduction in HDAC3 abundance by measuring remaining activity at 10 uM measured after 24 hrs by Western blot analysis (reference value: 100%); format: cell-based; how it was run: as §1
# [13] = target: T3, E3 ubiquitin-protein ligase Mdm2/Histone deacetylase 1 (Homo sapiens); test: PROTAC activity at MDM2/HDAC1 in human HCT-116 cells assessed as decrease in HDAC1 abundance by measuring remaining activity at 0.1 uM measured after 24 hrs by Western blot analysis (reference value: 100%); format: cell-based; how it was run: as §2
# [14] = target: T4, E3 ubiquitin-protein ligase Mdm2/Histone deacetylase 3 (Homo sapiens); test: PROTAC activity at MDM2/HDAC3 in human HCT-116 cells assessed as reduction in HDAC3 abundance by measuring remaining activity at 1 uM measured after 24 hrs by Western blot analysis (reference value: 100%); format: cell-based; how it was run: as §1
# [15] = target: T2, E3 ubiquitin-protein ligase Mdm2/Histone deacetylase 2 (Homo sapiens); test: PROTAC activity at MDM2/HDAC2 in human HCT-116 cells assessed as decrease in HDAC2 abundance by measuring remaining activity at 1 uM measured after 24 hrs by Western blot analysis (reference value: 100%); format: cell-based; how it was run: as §2
# [16] = target: T2, E3 ubiquitin-protein ligase Mdm2/Histone deacetylase 2 (Homo sapiens); test: PROTAC activity at MDM2/HDAC2 in human HCT-116 cells assessed as decrease in HDAC2 abundance by measuring remaining activity at 0.1 uM measured after 24 hrs by Western blot analysis (reference value: 100%); format: cell-based; how it was run: as §2
# [17] = target: T4, E3 ubiquitin-protein ligase Mdm2/Histone deacetylase 3 (Homo sapiens); test: PROTAC activity at MDM2/HDAC3 in human HCT-116 cells assessed as reduction in HDAC3 abundance by measuring remaining activity at 0.1 uM measured after 24 hrs by Western blot analysis (reference value: 100%); format: cell-based; how it was run: as §1
# HCT-116 [18] = test: Effect on histone H3 lysine K56 acetylation in human HCT-116 cells assessed as increase in H3K56ac level at 0.1 to 10 uM by Western blot analysis; format: functional, cell-based; details: dose 0.1-10 µM; how it was run: as §3
# [19] = Inhibition of LSD1-CoREST-HDAC (unknown origin) by AMC-fluorescence assay; set-up: species or system Homo sapiens
# T4 sequence (O15379 whole entry, looked up): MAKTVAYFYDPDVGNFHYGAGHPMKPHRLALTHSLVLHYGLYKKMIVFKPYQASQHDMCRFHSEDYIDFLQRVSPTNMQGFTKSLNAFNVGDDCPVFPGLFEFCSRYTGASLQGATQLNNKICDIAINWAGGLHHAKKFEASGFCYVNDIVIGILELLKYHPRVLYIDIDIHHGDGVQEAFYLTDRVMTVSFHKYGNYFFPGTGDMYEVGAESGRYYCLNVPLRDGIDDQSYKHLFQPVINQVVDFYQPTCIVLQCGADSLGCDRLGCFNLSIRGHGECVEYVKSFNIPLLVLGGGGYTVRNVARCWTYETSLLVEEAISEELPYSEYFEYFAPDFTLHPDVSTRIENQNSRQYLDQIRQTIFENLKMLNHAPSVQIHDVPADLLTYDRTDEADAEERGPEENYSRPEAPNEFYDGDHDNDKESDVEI
# T4 sequence (Q00987 whole entry, looked up): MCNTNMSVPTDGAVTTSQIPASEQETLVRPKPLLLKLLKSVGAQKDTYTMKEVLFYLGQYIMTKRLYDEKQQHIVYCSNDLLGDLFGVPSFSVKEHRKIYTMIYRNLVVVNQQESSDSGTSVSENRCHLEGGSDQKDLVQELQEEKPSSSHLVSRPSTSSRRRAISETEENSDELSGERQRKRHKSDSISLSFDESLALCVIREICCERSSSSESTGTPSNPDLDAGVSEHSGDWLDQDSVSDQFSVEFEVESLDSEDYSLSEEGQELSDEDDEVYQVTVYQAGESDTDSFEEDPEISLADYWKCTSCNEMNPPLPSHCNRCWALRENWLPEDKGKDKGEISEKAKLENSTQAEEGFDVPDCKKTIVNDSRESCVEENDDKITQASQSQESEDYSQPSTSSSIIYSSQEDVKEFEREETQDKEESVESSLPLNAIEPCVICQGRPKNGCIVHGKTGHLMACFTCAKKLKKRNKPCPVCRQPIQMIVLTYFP
# Sequence of Histone deacetylase 3 (Homo sapiens) (O15379 whole entry): as the sequence (O15379 whole entry, looked up) above
# T3 sequence (Q00987 whole entry, looked up): as the sequence (Q00987 whole entry, looked up) above
# T3 sequence (Q13547 whole entry, looked up): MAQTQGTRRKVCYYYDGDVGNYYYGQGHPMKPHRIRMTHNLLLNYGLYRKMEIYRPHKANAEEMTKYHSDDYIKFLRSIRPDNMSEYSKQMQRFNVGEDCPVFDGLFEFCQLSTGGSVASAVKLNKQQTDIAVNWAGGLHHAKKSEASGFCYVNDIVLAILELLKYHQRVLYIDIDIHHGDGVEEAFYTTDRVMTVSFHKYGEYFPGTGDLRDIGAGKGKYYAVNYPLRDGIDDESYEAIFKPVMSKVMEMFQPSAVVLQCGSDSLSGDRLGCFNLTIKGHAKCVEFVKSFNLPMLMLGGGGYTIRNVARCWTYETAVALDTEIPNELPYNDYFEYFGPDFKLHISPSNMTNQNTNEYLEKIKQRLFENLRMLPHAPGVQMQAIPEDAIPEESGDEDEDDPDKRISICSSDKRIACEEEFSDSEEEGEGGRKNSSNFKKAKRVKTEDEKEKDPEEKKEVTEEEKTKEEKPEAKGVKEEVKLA
# T2 sequence (Q00987 whole entry, looked up): as the sequence (Q00987 whole entry, looked up) above
# T2 sequence (Q92769 whole entry, looked up): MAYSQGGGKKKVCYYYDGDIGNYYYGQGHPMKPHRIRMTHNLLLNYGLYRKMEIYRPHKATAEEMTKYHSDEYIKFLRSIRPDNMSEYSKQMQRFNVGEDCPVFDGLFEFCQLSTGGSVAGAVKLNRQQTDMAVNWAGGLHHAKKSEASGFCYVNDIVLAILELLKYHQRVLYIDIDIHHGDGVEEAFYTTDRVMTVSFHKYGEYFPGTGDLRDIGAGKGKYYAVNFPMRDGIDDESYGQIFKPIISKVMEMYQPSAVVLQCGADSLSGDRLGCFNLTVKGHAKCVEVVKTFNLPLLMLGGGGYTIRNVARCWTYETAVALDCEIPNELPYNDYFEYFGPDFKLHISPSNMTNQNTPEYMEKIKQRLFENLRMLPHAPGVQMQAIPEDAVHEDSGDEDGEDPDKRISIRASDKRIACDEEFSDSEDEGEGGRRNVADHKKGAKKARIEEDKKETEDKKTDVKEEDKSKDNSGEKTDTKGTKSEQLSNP
# Sequence of von Hippel-Lindau disease tumor suppressor/Histone deacetylase 2 (Homo sapiens) (P40337 whole entry, looked up): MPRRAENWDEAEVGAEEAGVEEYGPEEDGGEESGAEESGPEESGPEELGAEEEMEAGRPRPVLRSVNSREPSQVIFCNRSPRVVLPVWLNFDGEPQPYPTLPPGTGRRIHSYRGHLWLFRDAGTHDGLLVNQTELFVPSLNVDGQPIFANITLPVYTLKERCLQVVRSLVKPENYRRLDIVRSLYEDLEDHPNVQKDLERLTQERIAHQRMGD
# Sequence of von Hippel-Lindau disease tumor suppressor/Histone deacetylase 2 (Homo sapiens) (Q92769 whole entry, looked up): as the sequence (Q92769 whole entry, looked up) above
# Sequence of von Hippel-Lindau disease tumor suppressor/Histone deacetylase 1 (Homo sapiens) (P40337 whole entry, looked up): as the sequence (P40337 whole entry, looked up) above
# Sequence of von Hippel-Lindau disease tumor suppressor/Histone deacetylase 1 (Homo sapiens) (Q13547 whole entry, looked up): as the sequence (Q13547 whole entry, looked up) above
# Sequence of von Hippel-Lindau disease tumor suppressor/Histone deacetylase 3 (Homo sapiens) (O15379 whole entry, looked up): as the sequence (O15379 whole entry, looked up) above
# Sequence of von Hippel-Lindau disease tumor suppressor/Histone deacetylase 3 (Homo sapiens) (P40337 whole entry, looked up): as the sequence (P40337 whole entry, looked up) above
SMILES,Activity [1] [%],Activity [2] [%],Activity [3] [%],Activity [5] [%],Activity [6] [%],Activity [7] [%],Activity [8] [%],Activity [9] [%],Activity [10] [%],Activity [11] [%],Activity [12] [%],Activity [13] [%],Activity [14] [%],Activity [15] [%],Activity [16] [%],Activity [17] [%],pIC50 [19],Activity (HCT-116 [4]),Activity (HCT-116 [18])
Cc1ncsc1-c1ccc(CNC(=O)[C@@H]2C[C@@H](O)CN2C(=O)[C@@H](NC(=O)CCCCCCCCCCC(=O)Nc2ccc(C(=O)Nc3ccccc3N)cc2)C(C)(C)C)cc1,88,97,37,58,85,,,,,,,,,,,,,Active,
COc1cc(C(=O)O)ccc1NC(=O)[C@@H]1N[C@@H](CC(C)(C)C)[C@](C#N)(c2ccc(Cl)cc2F)[C@H]1c1cccc(Cl)c1F,,,,,,110,101,,,,,,,,,,,,
CC(=O)Nc1ccc(C(=O)Nc2ccccc2N)cc1 [TACEDINALINE],,109,,,81,122,138,,,,,,,,,,~6.30,Active,

# The next lines start with results.
Activity [1] [%],Activity [2] [%],Activity [3] [%],Activity [5] [%],Activity [6] [%],Activity [7] [%],Activity [8] [%],Activity [9] [%],Activity [10] [%],Activity [11] [%],Activity [12] [%],Activity [13] [%],Activity [14] [%],Activity [15] [%],Activity [16] [%],Activity [17] [%],pIC50 [19],SMILES,Activity (HCT-116 [4]),Activity (HCT-116 [18])
,,,,,,,100,101,88,109,93,114,101,100,114,,COc1cc(C(=O)NCCCCCCCC(=O)Nc2ccc(C(=O)Nc3ccccc3N)cc2)ccc1NC(=O)[C@@H]1N[C@@H](CC(C)(C)C)[C@](C#N)(c2ccc(Cl)cc2F)[C@H]1c1cccc(Cl)c1F,,
,,,,,,,84,65,85,122,91,128,94,102,112,,COc1cc(C(=O)NCCOCCOCCOCCC(=O)Nc2ccc(C(=O)Nc3ccccc3N)cc2)ccc1NC(=O)[C@@H]1N[C@@H](CC(C)(C)C)[C@](C#N)(c2ccc(Cl)cc2F)[C@H]1c1cccc(Cl)c1F,,inactive
,,,,,,,103,109,103,118,98,102,101,100,101,,COc1cc(C(=O)NCCCCCCCCCCCC(=O)Nc2ccc(C(=O)Nc3ccccc3N)cc2)ccc1NC(=O)[C@@H]1N[C@@H](CC(C)(C)C)[C@](C#N)(c2ccc(Cl)cc2F)[C@H]1c1cccc(Cl)c1F,,
